Test results as given in ChEMBL document CHEMBL1136968, “Structurally simple inhibitors of lanosterol 14alpha-demethylase are efficacious in a rodent model of acute Chagas disease” (J Med Chem, 2009).
pEC50: −log10 of the molar value.

Key:
[1] = system: Trypanosoma cruzi; test: Antitrypanosomal activity against Trypanosoma cruzi Tulahuen amastigotes in mouse 3T3 cells by beta-galactosidase reporter gene assay; type: functional, organism-based; conditions: NIH3T3
In short: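 Tulahuen strain (TCII lineage) grown as intracellular amastigotes in murine 3T3 fibroblasts in 96-well plates. EC50 determined from triplicate screens. Standard errors within assays stayed below 15%.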

[2] = Toxicity against mouse 3T3 cells by resazurin assay; type: cell-based; conditions: NIH3T3 cells
In short: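 Murine 3T3 fibroblasts screened separately from the parasites. Host-cell growth was quantified by resazurin read-out and EC50 determined.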

Structure (SMILES) | pEC50 [1] | pEC50 [2]
c1ccc(-c2ccc(Cn3cncc3CNc3ccc(-c4ccccc4)c(-c4ccccc4)c3)cc2)cc1 | 7.10 | < 5.00
COC(=O)c1ccc(NCc2cncn2Cc2ccc(OC)cc2)cc1-c1ccccc1 | 7.60 | –
c1ccc(Cn2cncc2CNc2cccc(-c3ccccc3)c2)cc1 | 6.44 | < 6.12
COC(=O)c1ccc(NCc2cncn2Cc2ccc([N+](=O)[O-])cc2)cc1-c1ccccc1 | 7.00 | < 5.00
COC(=O)c1ccc(NCc2cncn2Cc2ccccc2Br)cc1-c1ccccc1 | 7.00 | 5.00
Cc1cccc(-c2cc(NCc3cncn3Cc3ccc(-c4ccccc4)cc3)ccc2-c2nc3ccccc3s2)c1C | 7.19 | < 6.00
CCC(=O)c1ccc(NCc2cncn2Cc2ccc(-c3ccccc3)cc2)cc1-c1ccccc1 | 7.40 | < 5.00
Cc1ccccc1-c1cccc(NCc2cncn2Cc2ccccc2)c1 | 6.64 | < 6.00
COC(=O)c1ccc(NCc2cncn2Cc2ccc(N)cc2)cc1-c1ccccc1 | 6.60 | < 5.00
Cc1ccccc1-c1ccc(Cn2cncc2CNc2ccc(-c3nc4ccccc4s3)c(-c3ccccc3)c2)cc1 | 6.92 | < 6.00
CC(C)OC(=O)c1ccc(NCc2cncn2Cc2ccc(-c3ccccc3)cc2)cc1-c1ccccc1 | 7.30 | < 5.00
O=[N+]([O-])c1ccc(Cn2cncc2CNc2cccc(-c3ccccc3)c2)cc1 | 7.00 | 5.00
COC(=O)c1ccc(NCc2cncn2Cc2ccccc2)cc1-c1ccccc1 | 7.10 | < 6.00
COC(=O)c1ccc(NCc2cncn2Cc2ccccc2C)cc1-c1ccccc1 | 6.00 | 5.00
COC(=O)c1ccc(NCc2cncn2Cc2ccccc2Cl)cc1-c1ccccc1 | 7.00 | 5.00
CC(=O)c1ccc(NCc2cncn2Cc2ccc(-c3ccccc3)cc2)cc1-c1ccccc1 | 7.40 | < 5.00
c1ccc(Cn2cncc2CNc2cccc(-c3cccnc3)c2)cc1 | 6.22 | < 6.00
O=C(c1ccc(NCc2cncn2Cc2ccc(-c3ccccc3)cc2)cc1-c1ccccc1)N1CCCCC1 | 7.62 | < 6.00
CC(C)c1cccc(NCc2cncn2Cc2ccccc2)c1 | < 6.00 | < 6.00
c1ccc(-c2ccc(Cn3cncc3CNc3ccc(N4CCCCC4)c(-c4ccccc4)c3)cc2)cc1 | 7.64 | < 6.00
COC(=O)c1ccc(NCc2cncn2Cc2cccc(F)c2)cc1-c1ccccc1 | 6.82 | < 6.00
c1ccc(Cn2cncc2CNc2cccc(-c3ccncc3)c2)cc1 | 6.29 | < 6.00
c1ccc(-c2ccc(Cn3cncc3CNc3ccccc3-c3ccccc3)cc2)cc1 | 7.10 | < 5.00
COC(=O)c1ccc(NCc2cncn2Cc2ccccc2[N+](=O)[O-])cc1-c1ccccc1 | 7.00 | 5.00
Cc1ccccc1-c1cc(NCc2cncn2Cc2ccc(-c3ccccc3)cc2)ccc1-c1nc2ccccc2s1 | 7.51 | < 6.00

Structure (SMILES) | pEC50 [1] | pEC50 [2]
CCCC(=O)c1ccc(NCc2cncn2Cc2ccc(-c3ccccc3)cc2)cc1-c1ccccc1 | 7.40 | < 5.00
COC(=O)c1ccc(NCc2cncn2Cc2ccc(F)cc2F)cc1-c1ccccc1 | 7.68 | < 6.00
COC(=O)c1ccc(NCc2cncn2Cc2ccc(-c3ccccc3)cc2)cc1 | 7.10 | < 5.00
COC(=O)c1ccc(NCc2cncn2Cc2ccccc2C#N)cc1-c1ccccc1 | 6.70 | 4.60
COC(=O)c1ccc(NCc2cncn2Cc2cccc(N)c2)cc1-c1ccccc1 | 6.89 | < 5.00
c1ccc(-c2ccc(Cn3cncc3CNc3ccc(-c4ccccc4)cc3)cc2)cc1 | 6.70 | < 5.00
CCc1ccc(Cn2cncc2CNc2ccc(-c3nc4ccccc4s3)c(-c3ccccc3)c2)cc1 | 6.96 | < 6.00
COC(=O)c1ccc(NCc2cncn2Cc2cccc([N+](=O)[O-])c2)cc1-c1ccccc1 | 7.52 | < 5.00
Cc1cccc(-c2cccc(NCc3cncn3Cc3ccccc3)c2)c1C | 6.59 | < 6.00
COC(=O)c1ccc(NCc2cncn2Cc2ccc(C#N)cc2)cc1-c1ccccc1 | 7.60 | < 5.00
c1ccc(-c2ccc(Cn3cncc3CNc3ccc(-c4onc5ccccc45)c(-c4ccccc4)c3)cc2)cc1 | 7.30 | < 5.00
c1ccc(-c2ccc(Cn3cncc3CNc3ccc(-c4cc5ccccc5o4)c(-c4ccccc4)c3)cc2)cc1 | 7.40 | < 5.00
Cc1cccc(-c2cccc(NCc3cncn3Cc3ccccc3)c2)c1 | 6.26 | < 6.00
COC(=O)c1ccc(NCc2cncn2Cc2cccc(C(C)(C)C)c2)cc1-c1ccccc1 | 6.32 | < 6.00
COC(=O)c1ccc(NCc2cncn2Cc2cccc(C#N)c2)cc1-c1ccccc1 | 7.00 | < 5.00
c1ccc(-c2ccc(Cn3cncc3CNc3ccc(-c4ccc[nH]4)c(-c4ccccc4)c3)cc2)cc1 | 7.00 | < 5.00
Fc1ccc(Cn2cncc2CNc2ccc(-c3nc4ccccc4s3)c(-c3ccccc3)c2)c(F)c1 | 6.38 | < 6.00
Cc1ccc(Cn2cncc2CNc2cccc(-c3ccccc3)c2)cc1 | 7.00 | 5.00
c1ccc(-c2ccc(Cn3cncc3CNc3ccc(-c4nc5ccccc5o4)c(-c4ccccc4)c3)cc2)cc1 | 7.00 | < 5.00
Clc1ccc(Cn2cncc2CNc2cccc(-c3ccccc3)c2)cc1 | 7.10 | 5.00
c1ccc(-c2ccc(Cn3cncc3CNc3ccc(N4CCCC4)c(-c4ccccc4)c3)cc2)cc1 | 7.66 | < 6.00
CS(=O)(=O)c1ccc(Cn2cncc2CNc2ccc(-c3nc4ccccc4s3)c(-c3ccccc3)c2)cc1 | < 6.00 | < 6.00
CC(C)c1ccc(Cn2cncc2CNc2ccc(-c3nc4ccccc4s3)c(-c3ccccc3)c2)cc1 | 6.27 | < 6.00
Clc1ccc(Cn2cncc2CNc2ccc(-c3nc4ccccc4s3)c(-c3ccccc3)c2)cc1 | 6.60 | < 6.00

These reach a higher pEC50 [1]. Values come first.

pEC50 [1] | Structure (SMILES) | pEC50 [2]
7.70 | CN(C)c1ccc(NCc2cncn2Cc2ccc(-c3ccccc3)cc2)cc1-c1ccccc1 | < 6.00
9.10 | COc1ccc(NCc2cncn2Cc2ccc(-c3ccccc3)cc2N)cc1-c1ccccc1 | < 6.00
8.22 | Clc1ccc(NCc2cncn2Cc2ccc(-c3ccccc3)cc2)cc1-c1ccccc1 | < 6.00
8.30 | COC(=O)c1ccc(NCc2cncn2Cc2ccc(Cl)cc2)cc1-c1ccccc1 | 4.60
8.62 | CNC(=O)c1ccc(NCc2cncn2Cc2ccc(-c3ccccc3)cc2)cc1-c1ccccc1 | < 6.00
8.15 | COc1ccc(NCc2cncn2Cc2ccc(-c3ccccc3)cc2)cc1-c1ccccc1 | < 6.00
7.92 | CNC(=O)c1ccc(NCc2cncn2Cc2ccc(-c3ccccc3)cc2N)cc1-c1ccccc1 | < 6.00
8.30 | COC(=O)c1ccc(NCc2cncn2Cc2ccc(C)cc2)cc1-c1ccccc1 | 4.30
8.30 | COC(=O)c1ccc(NCc2cncn2Cc2ccccc2N)cc1-c1ccccc1 | 4.60
7.70 | COC(=O)c1ccc(NCc2cncn2Cc2cccc(Br)c2)cc1-c1ccccc1 | < 5.00
8.03 | CN(C)C(=O)c1ccc(NCc2cncn2Cc2ccc(-c3ccccc3)cc2)cc1-c1ccccc1 | < 6.00
8.00 | CCOC(=O)c1ccc(NCc2cncn2Cc2ccc(-c3ccccc3)cc2)cc1-c1ccccc1 | < 5.00
8.00 | c1ccc(-c2ccc(Cn3cncc3CNc3cccc(-c4ccccc4)c3)cc2)cc1 | 5.00
8.00 | c1ccc(-c2ccc(Cn3cncc3CNc3ccc(-c4noc5ccccc45)c(-c4ccccc4)c3)cc2)cc1 | < 5.00
8.00 | Nc1cc(-c2ccccc2)ccc1Cn1cncc1CNc1ccc(-c2cncs2)c(-c2ccccc2)c1 | < 6.00
7.70 | COC(=O)c1ccc(NCc2cncn2Cc2cccc(Cl)c2)cc1-c1ccccc1 | < 5.00
7.70 | COC(=O)c1ccc(NCc2cncn2Cc2ccc(Br)cc2)cc1-c1ccccc1 | < 5.00
8.05 | c1ccc(-c2ccc(Cn3cncc3CNc3ccc(-c4cncs4)c(-c4ccccc4)c3)cc2)cc1 | < 6.00
7.70 | COC(=O)c1ccc(NCc2cncn2Cc2cccc(C)c2)cc1-c1ccccc1 | < 5.00
8.82 | N#Cc1ccc(NCc2cncn2Cc2ccc(-c3ccccc3)cc2N)cc1-c1ccccc1 | < 6.00
8.00 | O=C(OC1CCCCC1)c1ccc(NCc2cncn2Cc2ccc(-c3ccccc3)cc2)cc1-c1ccccc1 | < 5.00
8.89 | N#Cc1ccc(NCc2cncn2Cc2ccc(-c3ccccc3)cc2)cc1-c1ccccc1 | < 6.00
9.30 | COC(=O)c1ccc(NCc2cncn2Cc2ccc(-c3ccccc3)cc2)cc1-c1ccccc1 | < 6.00
